CHRM1 PAM: human CHRM1 positive allosteric modulation | P11229 | CHO-K1 hM1, Fluo-8 calcium fluorescence, ACh EC20; 0% = ACh EC20, 100% = maximal ACh | activation, % at 3 µM | 360,000 compounds, 0.088% hits | AID 588819; in the data active means activation above about 19%, passing the limit was not always enough
Target sequence (P11229 whole entry, looked up): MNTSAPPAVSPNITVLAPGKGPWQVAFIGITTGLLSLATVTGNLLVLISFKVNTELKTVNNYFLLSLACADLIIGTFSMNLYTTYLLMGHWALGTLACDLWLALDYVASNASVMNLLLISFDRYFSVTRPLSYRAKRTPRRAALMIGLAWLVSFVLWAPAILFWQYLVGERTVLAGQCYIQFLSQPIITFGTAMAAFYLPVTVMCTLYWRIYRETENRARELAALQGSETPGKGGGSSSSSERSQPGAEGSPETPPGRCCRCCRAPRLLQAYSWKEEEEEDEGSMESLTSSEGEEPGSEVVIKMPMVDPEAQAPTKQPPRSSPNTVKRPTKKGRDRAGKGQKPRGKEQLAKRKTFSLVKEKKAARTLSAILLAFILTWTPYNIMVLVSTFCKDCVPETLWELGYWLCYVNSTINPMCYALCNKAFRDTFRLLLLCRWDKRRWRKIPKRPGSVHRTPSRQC
CHRM1 agonist: agonists of human M1 muscarinic receptor. CHO-K1 hM1, Fluo-8 calcium fluorescence, agonist mode; 0% DMSO, 100% acetylcholine EC100. activation, % at 3 µM. 360,000 compounds, 0.33% hits. AID 588814;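 active means activation above the run's mean compound activation plus 3 SD, cut at about 16% in these data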;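 further: peak over basal fluorescence ratio within a 140 s kinetic read after compound addition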
M5 antag: antagonists of human muscarinic M5 receptor (CHRM5) | inhibition, % at 3 µM | CHO-hM5 cells, Fluo-8 calcium fluorescence, ACh EC80 | P08912 | 360,000 compounds, 0.59% hits | AID 624040;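 active means inhibition above a per-plate cutoff, the mean of that plate's test compounds plus 3 SD, cut at about 27% in these data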;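 further: 0% = acetylcholine EC80 with DMSO and 100% = DMSO without agonist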
CHRM5 PAM: potentiates acetylcholine response at human M5 receptor | activation, % at 3 µM | 360,000 compounds, 0.3% hits | CHO-K1 hM5, Fluo-8 calcium, ACh EC20 PAM; 0% = ACh EC20, 100% = ACh EC100 | P08912 | AID 624038;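 active means activation above the run cutoff, the mean activation of all test compounds plus 3 SD, cut at about 18% in these data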
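Replicates: One well per compound, no replicates | System: Human M5 receptor in CHO-K1 cells | Benchmarks: Low control EC20 acetylcholine (0%), high control EC100 acetylcholine (100%) | Probe or stimulus: Acetylcholine, EC20 level | Times: Fluo-8 loading 80 min at 37 °C plus 30 min room temperature | Signal: Intracellular calcium via Fluo-8 fluorescence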
CHRM5 agonist: agonists of human muscarinic M5 receptor (CHRM5). P08912. CHO-K1 hM5 cells, Fluo-8 calcium fluorescence; 0% DMSO wells, 100% maximal acetylcholine response. activation, % at 3 µM. 360,000 compounds, 0.19% hits. AID 624037;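 active means activation above the run's mean over test compounds plus 3 SD, cut at about 23% in these data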;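 further: signal is peak over basal fluorescence ratio across the kinetic read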
M1 antag: blocks human M1 muscarinic receptor; inhibition, % at 3 µM; CHO-K1 hM1, Fluo-8 calcium fluorescence, ACh EC80 antagonist; P11229; 360,000 compounds, 1.3% hits;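 active means percent inhibition above its own plate's cutoff, namely the mean of that plate's compound wells plus 3 SD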;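 further: peak over basal fluorescence ratio during 140 s after agonist addition; 0% = ACh EC80 plus DMSO and 100% = DMSO alone without agonist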
Starred values were filed as active, the others as inactive; · = no result shown; ! = a repeat was not active. Compounds with a hit are over-represented: about 2.1% of the library has one in this group of screens.

SMILES	CHRM1 PAM	CHRM1 agonist	M5 antag	CHRM5 PAM	CHRM5 agonist	M1 antag
CC(C)N(CCC(C(N)=O)(c1ccccc1)c1ccccn1)C(C)C (stereo not given)	-22.4	-7.3	38.8*!	-18.2	-1.5	20.6
CN1CCN(Cc2ccccc2Sc2ccccc2)CC1	-22.4	-9.6	98.8*	-19.8	-5.1	100.5*
Nc1cncc(C(=O)O)c1	11.5	2.1	-6.0	8.1	10.4	-11.0
OC(c1cccc(Cl)c1)(c1cccc(Cl)c1)C1CN2CCC1CC2 (stereo not given)	-30.8	-9.3	99.4*	-21.7	-5.1	98.5*
COc1ccc(C(=O)C2CCCN(Cc3ccc(F)cc3F)C2)cc1F (stereo not given)	-26.1	-7.9	11.2	-4.5	-14.4	71.0*
CCCCC(=O)N/N=C/c1c(O)n(CC)c(=S)[nH]c1=O	-0.5	-6.5	5.1	-4.6	-2.1	-7.6
COc1cccc(OC)c1CN1CCCC(C(=O)c2cccc(Cl)c2)C1 (stereo not given)	-20.8	-9.1	-1.1	0.9	-12.0	21.6
CSc1ccc(C(=O)C2CCCN(Cc3cc4ccccc4[nH]3)C2)cc1 (stereo not given)	-13.7	-12.1	-1.8	-3.5	-3.3	8.1
CCN1CCc2ccccc2C1	2.6	-4.1	3.0	1.1	0.4	-4.1
CCC(C(=O)N1CCC2(CC1)OCCO2)c1ccccc1 (stereo not given)	1.9	-10.8	-11.7	9.6	-1.5	-1.6
COc1ccccc1Sc1ccccc1CC(C)N (stereo not given)	1.1	-5.9	8.0	2.1	-5.0	-1.6
CCN(CC)S(=O)(=O)c1cc(NC(=O)C(C)N2CC=C(c3ccccc3)CC2)ccc1C (stereo not given)	-27.6	-14.9	13.0	-17.5	-7.5	37.2*
O=c1[nH]c(=O)n(CCC2=CCCCC2)c(O)c1C=NCCCn1ccnc1	-10.1	-4.6	10.4	-21.1	-5.9	16.1
O=[N+]([O-])c1ccc(Cl)c([N+](=O)[O-])c1	12.3	10.2	-7.8	4.5	-0.6	-17.7
COc1ccc(CN2CC=C(c3ccc(F)cc3)CC2)cc1Br	-26.3	-7.4	7.5	2.7	-11.8	46.1*
CCc1nc(N2CCNCC2)c(C#N)c2c1CSC(C)(C)C2	-17.8	-6.3	1.1	-8.5	-8.0	47.1*
O=C(Cc1ccccc1)NC(Oc1ccccc1Cl)C(Cl)(Cl)Cl (stereo not given)	3.6	-12.4	2.3	-1.6	-5.0	-5.9
CCC(CO)(C(=O)OC1CC2CCC(C1)N2C)c1ccccc1 (stereo not given)	-27.7	-10.0	99.2*	-32.8	-16.3	101.0*
Cn1c(=O)n(CC(=O)N2CCC3(CC2)OCCO3)c(=O)c2ccccc21	25.4*	2.7	-8.3	1.4	-0.6	-63.6
CC(Cc1ccccc1Sc1ccccc1)N(C)C (stereo not given)	-23.9	-10.5	98.9*	-20.7	-7.1	97.9*
O=C1NC(=O)C(CCc2ccncc2)(Cc2ccc(OCc3ccccc3)cc2)C(=O)N1	21.1	-0.2	-8.1	15.5	4.5	-27.4
CC(C)(C)N1Cc2ccccc2C1=N	3.3	-4.7	-4.0	30.9*	-13.0	-4.8
Cc1ccc(/C=C2\C(=O)NC(=S)N(c3cccc(F)c3)C2=O)o1	3.7	-0.7	7.0	0.1	-0.5	-11.2
O=C(COc1ccc(Cl)cc1)N1CCN(Cc2ccc([N+](=O)[O-])cc2)CC1	-3.5	-7.7	-4.3	-5.3	0.1	2.5
Cc1cccc(NP(=O)(Oc2ccccc2)Oc2ccccc2)c1C	-16.9	-2.8	-5.5	-10.8	1.3	29.8*
SMILES	CHRM1 PAM	CHRM1 agonist	M5 antag	CHRM5 PAM	CHRM5 agonist	M1 antag
COc1ccc(OCC#CCN2CCC(C)CC2)cc1	-14.1	-9.6	12.6	-7.0	-9.8	4.4
Cc1c(N=Cc2c(O)n(CCc3ccc(F)cc3)c(=O)[nH]c2=O)c(=O)n(-c2ccccc2)n1C	-0.5	-7.1	-0.7	-3.3	0.0	-23.6
Cc1nn(CCC#N)c2c1P(=S)(N1CCCC1)OC(c1ccc(F)cc1)=N2 (stereo not given)	-4.7	0.7	8.6	-3.3	2.5	6.3
Cc1ccc(CNCCc2ccccc2F)cc1	8.4	-12.6	-8.7	0.8	-4.3	9.9
CCOC(=O)[C@]12Cc3cc(Cl)ccc3[C@H]1N(C1CCCCC1)C(=O)c1cc(OC)ccc12	·	·	17.6	5.8	51.1*	·
CCN1CCN(CC(c2ccccc2)c2ccccc2)CC1	-29.8	-8.9	35.8*	-33.6	-20.4	99.8*
CNc1ccc2oc(C[C@H]3O[C@@]4(CC[C@H]3C)O[C@H]([C@H](C)C(=O)c3ccc[nH]3)[C@H](C)C[C@H]4C)nc2c1C(=O)O	-21.4	104.8*	7.9	1.6	3.2	94.5*
CC(C)(O)/C=C/C(=O)C(C)(O)C1C(O)CC2(C)C3CC=C4C(C=C(O)C(=O)C4(C)C)C3(C)C(=O)CC12C (stereo not given)	9.7	-3.2	-5.6	19.4*	3.5	-17.6
CC1CCCCN1Cc1ccc(Cl)nc1 (stereo not given)	-3.9	-6.6	6.9	3.3	-16.1	15.7
CCOC(=O)[C@]12Cc3ccc(C)cc3[C@H]1N(C1CCCCC1)C(=O)c1cc(OC)ccc12	·	·	3.9	16.0	17.8	·
CS(=O)(=O)c1ccc(C(=O)N2CCC(C(=O)O)(c3ccccc3)CC2)cc1	3.7	-2.2	-3.7	2.7	0.5	-4.4
N#CC1=C(N)Oc2c(c(=O)oc3ccccc23)C1c1cccnc1 (stereo not given)	5.8	-2.2	-10.8	20.2*	-3.2	-11.5
COc1ccc(C(=O)C2CCCN(Cc3cccc(C)n3)C2)c(OC)c1 (stereo not given)	-22.8	-7.0	8.0	-7.8	-9.7	46.0*
CCN(CC)c1ccc(CN2CC=C(c3ccc(F)cc3)CC2)cc1	-22.5	-4.9	-0.1	-5.9	-5.4	36.9*
CSc1ccccc1C(=O)C1CCCN(Cc2ccncc2)C1 (stereo not given)	-23.3	-7.1	19.1	-19.2	-18.5	55.0*
COc1cc(Br)c(CNCCc2ccc3c(c2)OCO3)cc1OC	-21.4	-9.1	6.4	7.4	-14.0	27.1
CCOC(=O)[C@]12Cc3cc(C)ccc3[C@H]1N(C1CCCCC1)C(=O)c1ccccc12	·	·	5.5	9.1	26.8*	·
CN1C2CCC1CC(OC(c1ccccc1)c1ccccc1N)C2 (stereo not given)	-25.8	-6.1	99.5*	-18.6	-0.9	98.8*
CC(C)CNC(=O)c1c(N)n(Cc2ccc3c(c2)OCO3)c2nc3ccccc3nc12	-15.9	-2.6	-4.0	13.8	-3.0	40.7*
COC(=O)C1=C(c2cc3ccccc3o2)C[C@@H]2CC[C@H]1N2C(=O)NCCNC(C)=O	-24.4	-12.4	0.7	3.1	-11.6	32.5*
CC(=O)N1N=C2C3CCN(CC3)C2C1c1ccc(C)cc1 (stereo not given)	7.8	-1.7	2.4	1.2	0.9	-11.5
O=C(CCC(=O)N1CCC2(CC1)OCCO2)Nc1nnc(C(F)(F)F)s1	-8.7	-3.3	0.5	1.0	0.1	11.4
